Experimental findings from ChEMBL document CHEMBL1143955, “Synthesis and exploration of novel curcumin analogues as anti-malarial agents” (Bioorg Med Chem, 2008) are described below.

Molecules are shown by their SMILES. Values after ≈ are worked out from the molar mass of the structure shown. Active and inactive are the calls of the source.

Assay type in all cases: functional, organism-based
In experiment [1] the test system is Plasmodium falciparum. The experiment can be described thus: Antimalarial activity against chloroquine-resistant Plasmodium falciparum MP14. The essentials: (§1)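 Sorbitol-synchronised P. falciparum cultured in RPMI 1640 with 10% human serum, 0.225% sodium bicarbonate and 0.01 mg/mL gentamicin. Infected red cells (1–2% parasitemia, ring stage) were used at 2% hematocrit with varying inhibitor concentrations (final DMSO ≤0.05%; 0.05% DMSO as solvent control), starting at early trophozoite and dosing up to day 4. Parasitemia was read by Giemsa microscopy, and IC50 was fitted by non-linear regression of relative % parasitemia versus log concentration.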

Experiment [2] deals with Plasmodium falciparum. The experiment can be described thus: Antimalarial activity against chloroquine-sensitive Plasmodium falciparum FCK2. Summed up: as §1
Experiment [3] deals with Plasmodium falciparum. In words: Antimalarial activity against chloroquine-sensitive Plasmodium falciparum FCK2 in red blood cells as reduced parasitemia in [3H]hypoxanthine uptake. Conditions: in the assay text read “by microscopic examination” for “in [3H]hypoxanthine uptake”.
The subject of experiment [4] is Plasmodium falciparum. In words: Antimalarial activity against chloroquine-resistant Plasmodium falciparum MP14 in red blood cells as reduced parasitemia in [3H]hypoxanthine uptake assay. The essentials: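 Ring-stage synchronised parasites were used at 2–3% hematocrit and 1–2% initial parasitemia, in duplicate. Varying inhibitor concentrations (final DMSO ≤0.05%) were added in fresh medium every 24 h for 48 h. [3H]-hypoxanthine was then added for 36 h, and cells were harvested onto glass-fibre filters and read by scintillation counting. IC50 came from a non-linear regression fit of relative % parasitemia versus log concentration.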

In the experiment on Plasmodium falciparum [1], `COc1cc(/C=C/c2cc(/C=C/c3ccc(O)c(OC)c3)n(-c3ccccc3)n2)ccc1O` came in with an IC50 of 9.1 µM and an MIC of 25 µM (≈ 11 µg/mL). In the experiment with Plasmodium falciparum [2], this molecule yielded a half-inhibitory concentration (IC50) of 8.48 µM and an MIC of 22.4 µM (≈ 9.87 µg/mL).

In the experiment with Plasmodium falciparum [1], `COc1cc(/C=C/C(=O)CC(=O)/C=C/c2ccc(O)c(OC)c2)ccc1O` [CURCUMIN] yielded an IC50 of 4.21 µM and a minimal inhibitory concentration (MIC) of 14.4 µM (≈ 5.3 µg/mL). In the experiment with Plasmodium falciparum [2], this molecule registered an IC50 of 3.25 µM and a minimum inhibitory concentration (MIC) of 13.2 µM (≈ 4.86 µg/mL).

In the experiment on Plasmodium falciparum [1], `COc1ccc(/C=C/C(=O)CC(=O)/C=C/c2ccc(OC)c(OC)c2)cc1OC` [TETRAMETHOXYCURCUMIN] registered an IC50 of 8.4 µM and an MIC of 29.1 µM (≈ 11.5 µg/mL). Further, in the experiment on Plasmodium falciparum [2], the IC50 was 7.86 µM and the minimum inhibitory concentration (MIC) was found to be 29.6 µM (≈ 11.7 µg/mL).

In the experiment on Plasmodium falciparum [1], `COc1cc(C=C(C(=O)/C=C/c2ccc(O)c(OC)c2)C(=O)/C=C/c2ccc(O)c(OC)c2)ccc1O` showed an IC50 of 0.75 µM and an MIC of 4.8 µM (≈ 2.41 µg/mL). In the experiment on Plasmodium falciparum [2], this molecule returned an IC50 of 0.92 µM and an MIC of 5.2 µM (≈ 2.61 µg/mL).

As to `COc1cc(/C=C/c2cc(/C=C/c3ccc(O)c(OC)c3)n(-c3ccc(F)cc3)n2)ccc1O`, the IC50 worked out at 2.1 µM with Plasmodium falciparum [1] and 2.42 µM in the experiment with Plasmodium falciparum [2]. The figures for the minimum inhibitory concentration (MIC) in the experiment on Plasmodium falciparum [1] and in the experiment on Plasmodium falciparum [2] were 12.9 µM (≈ 5.91 µg/mL) and 14.3 µM (≈ 6.56 µg/mL), respectively.

For `COc1cc(/C=C/c2cc(/C=C/c3ccc(O)c(OC)c3)n(-c3cccc([N+](=O)[O-])c3)n2)ccc1O`, the outcome with Plasmodium falciparum [3] and with Plasmodium falciparum [4] was Active. In addition, the IC50 is 0.89 µM in the experiment on Plasmodium falciparum [1] and 0.87 µM in the experiment with Plasmodium falciparum [2]. Moreover, the MIC in the experiment on Plasmodium falciparum [1] amounted to 5.1 µM (≈ 2.48 µg/mL); against Plasmodium falciparum [2] it was 4.9 µM (≈ 2.38 µg/mL).

For the molecule `COc1cc(/C=C/c2cc(/C=C/c3ccc(O)c(OC)c3)[nH]n2)ccc1O` [CURCUMIN PYRAZOLE], in the experiment on Plasmodium falciparum [1], the IC50 was 0.45 µM and the MIC stood at 3.6 µM (≈ 1.31 µg/mL). In the experiment on Plasmodium falciparum [2], the IC50 was 0.48 µM and the minimum inhibitory concentration (MIC) was 3.9 µM (≈ 1.42 µg/mL).

In the experiment with Plasmodium falciparum [1], `COc1cc(/C=C/c2cc(/C=C/c3ccc(O)c(OC)c3)on2)ccc1O` came in with an IC50 of 7.92 µM and a minimum inhibitory concentration (MIC) of 25.3 µM (≈ 9.24 µg/mL). In the experiment with Plasmodium falciparum [2], the half-inhibitory concentration (IC50) came out at 8.44 µM and 27.3 µM (≈ 9.98 µg/mL) was the least that counted as inhibitory (MIC).

In the experiment on Plasmodium falciparum [1], `COc1cc(/C=C/c2cc(/C=C/c3ccc(O)c(OC)c3)n(-c3ccc(Cl)cc3Cl)n2)ccc1O` yielded an IC50 of 4.8 µM and an MIC of 21.4 µM (≈ 10.9 µg/mL). In the experiment with Plasmodium falciparum [2], this molecule registered an IC50 of 4.65 µM and an MIC of 21.8 µM (≈ 11.1 µg/mL).

In the case of `COc1cc(/C=C/C(=O)C(=Cc2ccc(O)cc2)C(=O)/C=C/c2ccc(O)c(OC)c2)ccc1O`, in the experiment on Plasmodium falciparum [1], the IC50 was 5.36 µM and 23.1 µM (≈ 10.9 µg/mL) was the least that counted as inhibitory (MIC). In the experiment with Plasmodium falciparum [2], this molecule displayed an IC50 of 5.85 µM and an MIC of 23.7 µM (≈ 11.2 µg/mL).

`COc1cc(/C=C/C(=O)CC(=O)/C=C/c2ccc(OC(C)=O)c(OC)c2)ccc1OC(C)=O`: in the experiment on Plasmodium falciparum [1], the IC50 came to 2.51 µM and it took 15.3 µM (≈ 6.92 µg/mL) to inhibit growth (MIC). In the experiment with Plasmodium falciparum [2], the IC50 turned out to be 2.34 µM and 14.9 µM (≈ 6.74 µg/mL) was the least that counted as inhibitory (MIC).

For `COc1cc(/C=C/C(=O)C(=Cc2ccccc2)C(=O)/C=C/c2ccc(O)c(OC)c2)ccc1O`, in the experiment with Plasmodium falciparum [1], the IC50 worked out at 4.12 µM and the MIC came to 17.2 µM (≈ 7.85 µg/mL). For the same molecule, in the experiment on Plasmodium falciparum [2], the IC50 came out at 3.89 µM and the lowest concentration to inhibit growth (MIC) was 16.5 µM (≈ 7.53 µg/mL).

Turning to `COc1ccc(-n2nc(/C=C/c3ccc(O)c(OC)c3)cc2/C=C/c2ccc(O)c(OC)c2)cc1`, in the experiment with Plasmodium falciparum [1], the IC50 was determined as 24.6 µM and the lowest concentration to inhibit growth (MIC) was 41.2 µM (≈ 19.4 µg/mL). In the experiment on Plasmodium falciparum [2], this molecule yielded an IC50 of 22.6 µM and an MIC of 35.8 µM (≈ 16.8 µg/mL).

In general, IC50 refers to the point on the concentration scale where inhibition reaches its midpoint. Lower therefore signals greater potency in that assay. A word on the MIC: it is the smallest concentration in the dilution series that meets the test's criterion for growth inhibition.
